Results as given in ChEMBL document CHEMBL1143122, “Novel analogs of D-e-MAPP and B13. Part 1: synthesis and evaluation as potential anticancer agents” (Bioorg Med Chem, 2008).

Each compound was assayed on MCF7 (assay: Drug level in human MCF7 cells at 10 uM per 10^6 cells after 0.5 hrs). Details: mcf7, 0.5 h.
Format: ADME, cell-based
Outline: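 MCF7 cells kept in RPMI 1640 with 10% fetal calf serum at 37 °C, 5% CO2, then treated with 10 μM analog. Intracellular analog measured over time by HPLC-MS in positive-ion MRM mode. Quantified against calibration curves made by spiking an artificial matrix with standards plus internal standard, using analyte/IS peak-area ratios and linear regression. Reported as pmol per 1×10^6 cells.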

SMILES | Drug uptake
CCCCCCCCCCCCCC(=O)N[C@H](CO)[C@H](O)c1ccc(NC(=O)CCCCC[n+]2ccccc2)cc1.[Br-] | 800 pmol

Each compound was assayed on MCF7 (assay: Antiproliferative activity against human MCF7 cells after 48 hrs). Details: MCF7, 48 h.
Format: functional, cell-based

SMILES | IC50
CCCCCCCCCCCCCC(=O)N[C@H](C)[C@@H](O)c1ccccc1 | 30 µM
CCCCCCCCCCCCCC(=O)N(C)[C@H](C)[C@H](O)c1ccccc1 | > 10 µM
CCCCCCCCCCCCCC(=O)N[C@H](CO)[C@H](O)c1ccc(NC(=O)CCCCC[n+]2ccccc2)cc1.[Br-] | 20 µM
CCCCCCCCCCCCCC(=O)N(C)[C@H](C)[C@@H](O)c1ccccc1 | > 10 µM
CCCCCCCCCCCCCC(=O)N(C)[C@@H](C)[C@@H](O)c1ccccc1 | > 10 µM
CCCCCCCCCCCCCC(=O)N(C)[C@@H](C)[C@H](O)c1ccccc1 | > 10 µM
CCCCCCCCCCCCN[C@H](C)[C@@H](O)c1ccccc1 | 9 µM

Now from value to compound:

IC50 | SMILES
14 µM | CCCCCCCCCCCCCC(=O)N[C@H](CO)[C@H](O)c1ccc([N+](=O)[O-])cc1
> 10 µM | CCCCCCCCCCCCNC(=O)N[C@H](CO)[C@H](O)c1ccc([N+](=O)[O-])cc1
> 10 µM | CCCCCCCCCCCCNC(=O)N[C@@H](C)[C@H](O)c1ccccc1
> 10 µM | CCCCCCCCCCCCNC(=O)N[C@@H](CO)[C@@H](O)c1ccc([N+](=O)[O-])cc1
> 10 µM | CCCCCCCCCCCCNC(=O)N[C@H](C)[C@@H](O)c1ccccc1
